IDE cell activ: activators of human insulin-degrading enzyme in cells; P14735; HEK cells, FAbeta-B cleavage, fluorescence polarization; 0% vehicle, 100% cell-free pure enzyme wells; activation, % at 5.96 µM; 0.073% of 340,000 active;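 active means activation above the mean of all tested compounds plus 3 SD, set per screening campaign, cut at about 17% in these data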
PHOSPHO1 inh: blocks human PHOSPHO1 phosphatase activity; inhibition, % at 13.3 µM; Q8TCT1; recombinant PHOSPHO1, absorbance phosphatase assay; 1.1% of 290,000 active; AID 1565; in the data active means inhibition above about 60%
Target sequence (Q8TCT1 whole entry, looked up): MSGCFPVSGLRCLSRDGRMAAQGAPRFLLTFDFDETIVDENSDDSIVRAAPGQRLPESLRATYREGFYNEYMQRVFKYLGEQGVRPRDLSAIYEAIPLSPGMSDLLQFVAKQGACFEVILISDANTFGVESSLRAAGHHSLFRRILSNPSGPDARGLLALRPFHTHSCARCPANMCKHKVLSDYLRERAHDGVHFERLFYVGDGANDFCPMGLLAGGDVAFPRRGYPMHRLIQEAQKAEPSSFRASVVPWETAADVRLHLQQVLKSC
proCasp7 act: activates human procaspase-7, counter-screen for procaspase-3 activators; P55210; recombinant procaspase-7, Ac-DEVD-pNA absorbance 405 nm; D23A/D198A/D206A triple mutant, cannot self-cleave; scale: DMSO 0, 5 µM enzyme 100; activation, % at 8.5 µM; 0.093% of 330,000 active; AID 463210;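 active means percent activation above the screen-wide mean plus 3 SD, cut at about 25% in these data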
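Assay system: Uncleavable procaspase-7 mutant enzyme / Input: 2 µM procaspase-7 mutant as dispensed / Dosing: single nominal 8.5 µM compound dose, 0.8% DMSO final / Timing: 1 h enzyme–compound preincubation and 2 h substrate reaction, both 25 °C / Detection: p-Nitroaniline absorbance at 405 nm, read at 0 and 120 min / Replication: singlicate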
IDE cell inh: inhibits human insulin-degrading enzyme in HEK cells; AID 434962; P14735; FAbetaB cleavage, fluorescence polarization; 0.41% of 320,000 active; inhibition, % at 5.59 µM;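 active means percent inhibition above the average of all tested compounds plus 3 SD, set per screening campaign, cut at about 16% in these data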;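 further: IDE supplied by intact live HEK cells; FP after avidin binding of uncleaved biotin substrate so inhibition keeps polarization high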
UBC13 inh: human UBC13 polyubiquitination inhibition | P61088 | UBC13 polyubiquitin chain formation, TR-FRET | inhibition, % at 20 µM | 0.47% of 330,000 active; in the data active means inhibition above about 45%, passing the limit was not always enough; inconclusive means no clear call, values can overlap the other calls
Target sequence (P61088 whole entry, looked up): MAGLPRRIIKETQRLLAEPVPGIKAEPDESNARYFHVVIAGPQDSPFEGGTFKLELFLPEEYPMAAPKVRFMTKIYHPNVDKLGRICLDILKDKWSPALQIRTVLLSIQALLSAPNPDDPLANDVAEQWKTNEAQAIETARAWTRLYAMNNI
proCasp3 act: activates human procaspase-3 | activation, % at 8.5 µM | 0.11% of 330,000 active | recombinant procaspase-3 D3A, Ac-DEVD-pNA absorbance 405 nm | AID 463141 | P42574;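 active means activation above the mean of all tested compounds plus 3 SD, cut at about 21% in these data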
Target sequence (P42574 whole entry D9A/D28A/D175A): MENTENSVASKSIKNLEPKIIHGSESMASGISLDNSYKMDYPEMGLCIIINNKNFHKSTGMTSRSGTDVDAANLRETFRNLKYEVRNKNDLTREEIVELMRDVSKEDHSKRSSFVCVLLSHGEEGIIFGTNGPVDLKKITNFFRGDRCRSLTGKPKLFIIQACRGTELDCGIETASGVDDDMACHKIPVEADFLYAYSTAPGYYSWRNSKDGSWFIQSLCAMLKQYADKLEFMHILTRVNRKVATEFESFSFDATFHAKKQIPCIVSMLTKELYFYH
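material = Procaspase-3 D3A mutant | probe or stimulus = Ac-DEVD-pNA | compound = single dose, 8.5 µM nominal compound, 0.8% DMSO | timing = 1 h preincubation, 2 h reaction | measured by = 405 nm absorbance of p-nitroaniline, reads at 0 and 120 min | benchmarks = DMSO-only low control, 5 µM PC-3 D3A high control | repeats = singlicate, each compound tested once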
PC3 dual counter: activates human procaspase-3, dual activator counter-screen; shares compounds with proCasp7 act; recombinant PC-3 D3A, Ac-DEVD-pNA absorbance 405 nm; aspartates 9, 28, 175 changed to alanine; 100% = enzyme control; AID 493114; activation, % at 8.5 µM; 290 tested, under 10 active;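 active means mean percent activation across triplicates above a set limit taken from the earlier primary procaspase-3 screen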
Procasp7 act: confirmation of dual procaspase activators: human procaspase-7 activation. shares compounds with proCasp7 act. recombinant procaspase-7, Ac-DEVD-pNA absorbance 405 nm; D23A/D198A/D206A mutant that cannot self-cleave. activation, % at 8.5 µM. 290 tested, under 10 active. AID 493115;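 active means mean activation above a set limit carried over from the earlier primary screen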
Of the large screens only hits and unclear results are named; the others gave an inactive call (follow-up assays come after a bar, where shown). Hits are enriched below; roughly 1.9% of the tested compounds scored in any of these assays.

Cc1ccccc1-c1ccccc1CN1[C@@H](C(C)C)COCCS1(=O)=O	none (no result: PHOSPHO1 inh, IDE cell inh, UBC13 inh)
COc1cccc(Nc2nc(-c3sc(NC(=O)c4ccccc4)nc3C)cs2)c1	none
Nc1ccc(-n2c(N)c(C(=O)NCc3ccc4c(c3)OCO4)c3nc4ccccc4nc32)cc1	proCasp7 act 44 (no result: PHOSPHO1 inh) | PC3 dual counter inactive | Procasp7 act inactive
CCOc1ccc(N(C(=O)c2snc(C(N)=O)c2N)C(C)C(=O)NC2CCCCC2)cc1 (stereo unspecified)	none
O=C(Nc1ccc2c(c1)OCCO2)c1coc2ccccc2c1=O	proCasp7 act 36 | PC3 dual counter inactive | Procasp7 act inactive
CCOC(=O)c1c(NC(=O)COC(=O)c2ccccc2NC)sc(C(=O)N(C)C)c1C	proCasp7 act 29 | PC3 dual counter inactive | Procasp7 act inactive
COc1ccc(C(=O)Nc2cc(-c3ccccc3)nn2-c2ccccc2F)cc1	none (no result: PHOSPHO1 inh)
COC(=O)C1=NN(c2ccc(Cl)cc2)C2C(=O)N(c3ccccc3OC)C(=O)C12 (stereo unspecified)	proCasp7 act 30 | PC3 dual counter inactive | Procasp7 act inactive
Cc1ccc(S(=O)(=O)Nc2cccc(C(=O)N3CCC(C(N)=O)CC3)c2)cc1	none (no result: PHOSPHO1 inh)
COc1ccccc1OCCn1cc(/C=C(\C#N)C(=O)NCc2ccco2)c2ccccc21	proCasp7 act 50 | PC3 dual counter inactive | Procasp7 act inactive
CC(=O)Nc1ccc(C2=NN(c3ccccc3)C(c3cccs3)C2)cc1 (stereo unspecified)	proCasp7 act 126, proCasp3 act 157 | PC3 dual counter inactive | Procasp7 act inactive
O=C(NCc1nnnn1-c1ccc(F)c(F)c1)c1cc2ccccc2o1	none (no result: PHOSPHO1 inh)
NS(=O)(=O)c1ccc(N2N=C(c3ccccc3)CC2c2ccccc2)cc1 (stereo unspecified)	proCasp7 act 63, proCasp3 act 37 | PC3 dual counter inactive | Procasp7 act inactive
CSc1nnc(-c2cc3c(s2)-c2ccccc2CC3)o1	proCasp7 act 33 | PC3 dual counter inactive | Procasp7 act inactive
O=C(Cc1c(F)cccc1Cl)NNC(=O)c1ccccc1Cl	none (no result: PHOSPHO1 inh)
COc1ccc(CN(C)C(=O)c2cccc(Oc3ccccc3)c2)c(OC)c1OC	none
CS(=O)(=O)Nc1ccc(C(=O)NCCSc2ccc(Cl)cc2)cc1	none
O=C(NC(Cc1ccccc1)C(=O)O)/C(=C/c1ccc(Br)cc1)NC(=O)c1ccc(Br)o1 (stereo unspecified)	none
COc1cc(OC)cc(C(=O)NNC(=O)c2ccc3c(c2)OCCO3)c1	none (no result: PHOSPHO1 inh)
CCOCCCNC(=O)c1ccc(/C=C2\Oc3ccccc3N(C)C2=O)cc1	none
COCCCNC(=O)c1ccc2c(=O)n(Cc3ccc(Cl)cc3)c(=S)[nH]c2c1	none
CCNC(=S)NNC(=O)c1csc2ccccc12	none
Cc1nc2ccccc2c(=O)n1NC(=O)c1ccc(Cl)c(Cl)c1	none
Cc1ccc2sc(NC(=O)CSc3nc(C)cc(C)c3C#N)nc2c1	proCasp7 act 42 | PC3 dual counter inactive | Procasp7 act inactive
COc1cccc(-c2cc3nc(-c4ccccc4)cc(N4CCCC(O)C4)n3n2)c1 (stereo unspecified)	proCasp7 act 50, proCasp3 act 36 | PC3 dual counter inactive | Procasp7 act inactive
CC(=O)Nc1ccc(O)c(-c2nc3ccccc3s2)c1	proCasp7 act 36 | PC3 dual counter inactive | Procasp7 act inactive
COc1cc(/C=C2\SC(=S)N(N3CCOCC3)C2=O)cc(OC)c1OC	none
COc1ccc(-n2c(N)c(C(=O)NCc3ccco3)c3nc4ccccc4nc32)cc1OC	proCasp7 act 32 | PC3 dual counter inactive | Procasp7 act inactive
Cc1ccc(NC(=O)CN2CCOCC2)cc1	none
CCn1c(=NC(=O)C2COc3ccccc3O2)sc2c(OC)ccc(OC)c21 (stereo unspecified)	proCasp7 act 36, UBC13 inh inconclusive | PC3 dual counter inactive | Procasp7 act inactive
CCc1cccc(CC)c1NC(=O)CSc1nnc(C2CC2)n1C	none
O=C(CSc1nnc(CNC(=O)c2ccccc2)o1)NCC1CCCO1 (stereo unspecified)	none
CCCn1c(C2CCCN2c2nc(-c3cccc(Br)c3)cs2)nc2ccccc21 (stereo unspecified)	none
COC(=O)C[C@H]1c2cc(C(F)(F)F)ccc2S(=O)(=O)N1C(C)(C)C	none (no result: PHOSPHO1 inh)
COc1ccccc1N1C(=O)C2C(C(=O)c3ccccc3)=NN(c3ccccc3)C2C1=O (stereo unspecified)	proCasp7 act 33 | PC3 dual counter 26 | Procasp7 act inactive
CCCCCCc1cc2cc(S(=O)(=O)c3ccc(C)cc3)c(=O)oc2cc1O	proCasp7 act 31, proCasp3 act 86 | PC3 dual counter inactive | Procasp7 act inactive
CCc1ccc(C2=NN(c3ccc(S(N)(=O)=O)cc3)C(c3ccc(F)cc3)C2)cc1 (stereo unspecified)	proCasp7 act 27, proCasp3 act 59 | PC3 dual counter inactive | Procasp7 act inactive
O=C(C[n+]1cc(-c2ccc(Cl)cc2)n2c1CCC2)N1c2ccccc2Sc2ccccc21	none
OC12CC3C[C@H](C1)C(N1CCOCC1)[C@@H](C3)C2 (stereo partly specified)	none
COc1ccc(-c2nc3ccccc3nc2-c2ccc(OC)cc2)cc1	proCasp7 act 33, proCasp3 act 32 (no result: PHOSPHO1 inh) | PC3 dual counter inactive | Procasp7 act inactive
NS(=O)(=O)c1ccc(N2N=C(c3ccccc3)CC2c2ccccc2Cl)cc1 (stereo unspecified)	proCasp7 act 80, proCasp3 act 47 (no result: PHOSPHO1 inh, IDE cell inh, UBC13 inh) | PC3 dual counter inactive | Procasp7 act inactive
COc1ccc(-n2c(N)c(C(=O)NCc3ccco3)c3nc4ccccc4nc32)cc1	proCasp7 act 44 | PC3 dual counter inactive | Procasp7 act inactive
COc1cc(-n2c(N)c(C(=O)NCc3ccco3)c3nc4ccccc4nc32)cc(OC)c1OC	proCasp7 act 43 | PC3 dual counter inactive | Procasp7 act inactive
COc1ccc(C2CC(c3ccc(C(F)(F)F)cc3)=NN2c2ccc(S(N)(=O)=O)cc2)cc1 (stereo unspecified)	proCasp7 act 28, proCasp3 act 23 (no result: PHOSPHO1 inh, IDE cell inh, UBC13 inh) | PC3 dual counter inactive | Procasp7 act inactive
O=C(Nc1ccc(O)c(-c2nc3ccccc3s2)c1)C1=COCCO1	proCasp7 act 32 | PC3 dual counter inactive | Procasp7 act inactive
